RAD54 branch: RAD54 (human) branch migration inhibition; RAD54 Holliday junction branch migration, FAM/BHQ fluorescence; inhibition, % at 10.4 µM; 360,000 compounds, 0.14% hits;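 active = mean normalized replicate activity at least 40 and at least half of replicates scoring 40 or more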;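 note: 0% = median of neutral control wells and 100% = median of positive control wells; inhibitors cause a drop in the FAM fluorescence signal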
FN deposit inh: fibronectin deposition inhibition; AH1F fibroblasts, Alexa488-fibronectin deposition fluorescence, overnight; inhibition, % at 12.6 µM; 350,000 compounds, 0.086% hits; AID 743247;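 active = mean inhibition across replicates of 30% or more, regardless of how many single replicates reach that level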;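 note: positive control wells lacked labelled fibronectin entirely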
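Assay system: AH1F fibroblasts / Quantity: 10000 cells per well / Medium: DMEM plus 2% serum, read in PBS / Reagent: labelled fibronectin 24 nM / Dosing: single dose, pinned / Times: 1 h cell attachment, overnight exposure to compound and label / Signal: fluorescence, ex 485 nm, em 525 nm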
RAD52 inh: blocks human RAD52 DNA annealing | P43351 | recombinant RAD52 DNA annealing, FRET fluorescence | inhibition, % at 18.7 µM | 360,000 compounds, 0.46% hits;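 active = every replicate showing at least 50% inhibition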
Target sequence (P43351 whole entry, looked up): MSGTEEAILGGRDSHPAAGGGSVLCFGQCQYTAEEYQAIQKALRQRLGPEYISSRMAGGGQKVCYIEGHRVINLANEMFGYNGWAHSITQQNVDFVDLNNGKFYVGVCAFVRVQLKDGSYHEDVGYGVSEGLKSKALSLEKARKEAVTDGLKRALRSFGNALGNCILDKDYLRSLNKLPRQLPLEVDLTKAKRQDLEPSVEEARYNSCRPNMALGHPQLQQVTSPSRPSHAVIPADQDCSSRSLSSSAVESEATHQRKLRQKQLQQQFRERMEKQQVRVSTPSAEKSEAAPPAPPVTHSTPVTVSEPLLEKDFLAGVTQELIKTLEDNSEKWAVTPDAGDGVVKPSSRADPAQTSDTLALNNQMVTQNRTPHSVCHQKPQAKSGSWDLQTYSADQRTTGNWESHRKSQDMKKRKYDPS
PAX8 reporter: inhibitors of PAX8 transcriptional activity in RMG-I cells; RMG-I TPO-luciferase reporter, SteadyGlo, 24 h; inhibition, % at 12.6 µM; 360,000 compounds, 1.2% hits; AID 652154;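 active = mean replicate inhibition at least 60% with every replicate also reaching 60%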;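 note: luciferase light reporting Pax8 driven TPO promoter activity; plate controls were median of neutral control wells for no effect and mitoxantrone controls for full effect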
* hit, by the source's call; ! = not confirmed by another sample. A selection: hits, their analogues and other compounds. The true share with any hit is near 1.3%.

Results for CN(C)c1cc[n+](CC(=O)c2ccc(-c3ccccc3)cc2)cc1 ?
FN deposit inh: 1.9; RAD52 inh: 38.1; PAX8 reporter: 97.5*

What do the screens show for `COc1ccc2c(C)nc(Nc3nc(-c4ccccc4)cc(=O)[nH]3)nc2c1`?
RAD54 branch: -0.8; FN deposit inh: 15.0; RAD52 inh: -16.2; PAX8 reporter: 95.2*

Results for Cc1cccc(C(=O)OCC(=O)N2CCN(C(=O)c3ccco3)CC2)c1O ?
RAD54 branch: -13.6; FN deposit inh: -1.5; RAD52 inh: -8.2; PAX8 reporter: 9.9

How did COC(=O)c1ccc(S(=O)(=O)N2CCCCCC2)n1C do in these assays?
RAD54 branch: -0.1; FN deposit inh: 5.0; RAD52 inh: -3.2; PAX8 reporter: 0.0

How did Cc1ccc(C(=O)Nc2ccc3c(c2)OCCO3)c(C)c1 do in these assays?
RAD54 branch: -2.7; FN deposit inh: -5.8; RAD52 inh: -6.5; PAX8 reporter: 67.6*

How did O=C1CN(C(=O)COC(=O)CNS(=O)(=O)c2ccccc2)c2ccccc2N1 do in these assays?
FN deposit inh: -12.1; RAD52 inh: -1.2; PAX8 reporter: -9.4

What do the screens show for `Cc1ccc(S(=O)(=O)Nc2ccc3c(c2)C(=O)N([C@H](C)CO)C[C@@H](C)[C@H](CN(C)C(=O)Nc2ccc(C(F)(F)F)cc2)OCCCC[C@@H](C)O3)cc1`?
RAD54 branch: -1.4; FN deposit inh: -7.3; RAD52 inh: -6.5; PAX8 reporter: 69.4*

What do the screens show for `COc1ccc([Si](C)(C)[C@@H]2[C@@H](CCn3cc([C@H](O)c4ccccc4)nn3)O[C@]3(C(=O)N(Cc4cccc(N5CCOC5=O)c4)c4ccccc43)[C@H]2C)cc1`?
RAD54 branch: 0.6; RAD52 inh: 14.7; PAX8 reporter: inconclusive

How did COc1ccc(C(=O)NN(C)c2nc(C(F)(F)F)nc3ccccc23)cc1 do in these assays?
FN deposit inh: -16.4; RAD52 inh: -17.2; PAX8 reporter: 93.5*

What do the screens show for `C[C@@H]1CCCCO[C@@H](CN(C)Cc2ccc(C(F)(F)F)cc2)[C@@H](C)CN([C@@H](C)CO)C(=O)c2cc(NC(=O)c3ccccc3)ccc2O1`?
RAD54 branch: -1.1; RAD52 inh: -30.7; PAX8 reporter: 12.4

How did COc1ccc(N2CCN(C(=O)Cn3ncc4c([nH]c5ccccc54)c3=O)CC2)cc1 do in these assays?
RAD54 branch: -12.5; FN deposit inh: -10.6; RAD52 inh: -19.5; PAX8 reporter: -1.0

Results for CCCC#Cc1ccc2c(c1)[C@@H]1[C@@H](CCN1S(=O)(=O)c1cccc(F)c1)[C@@H](CO)N2C ?
RAD54 branch: 2.5; FN deposit inh: -4.1; RAD52 inh: -6.4; PAX8 reporter: 66.6*

How did C[C@H]1CN([C@@H](C)CO)C(=O)c2cc(NC(=O)NC3CCCCC3)ccc2O[C@H]1CN(C)Cc1ccc(-c2ccccc2)cc1 do in these assays?
RAD54 branch: 2.8; RAD52 inh: -0.9

Results for O=C1CC[C@@H]2c3[nH]c4ccccc4c3CCN12 ?
RAD52 inh: -1.8; PAX8 reporter: -7.2

Results for COc1cc(OC)c(NC(=O)CC(C)=O)cc1Cl ?
FN deposit inh: -6.9; PAX8 reporter: -25.6

How did COc1ccccc1C#Cc1ccc2c(c1)[C@H]1NCC[C@H]1[C@@H](CO)N2 do in these assays?
FN deposit inh: 2.9; RAD52 inh: 54.1*; PAX8 reporter: 7.7

Results for Brc1ccc2nc(-c3ccc(CN4CCC(c5nc6ccccc6[nH]5)CC4)cc3)c(-c3ccccc3)nc2c1 ?
FN deposit inh: 18.1; RAD52 inh: -18.2; PAX8 reporter: 100.6*

How did COc1ccc2c3c(n(C)c2c1)[C@H](CO)N(C(=O)C1CC1)CC31CCN(Cc2cccc(F)c2)CC1 do in these assays?
FN deposit inh: 9.4; RAD52 inh: 25.7; PAX8 reporter: 70.2*

Results for C[C@H]1CCCCO[C@@H](CN(C)C)[C@@H](C)CN([C@@H](C)CO)C(=O)c2cc(NS(=O)(=O)c3ccc(Cl)cc3)ccc2O1 ?
RAD54 branch: 0.1; RAD52 inh: 1.7; PAX8 reporter: 3.0

What do the screens show for `COc1ccc(NC(=O)NCCC2=CCCCC2)cc1`?
FN deposit inh: -7.7; RAD52 inh: -8.1; PAX8 reporter: -142.7

Results for O=C(C[C@H]1CC[C@@H]2[C@H](COC[C@@H](O)CN2S(=O)(=O)c2ccccc2)O1)NCc1ccc(-c2ccccc2)cc1 ?
RAD54 branch: 14.8; FN deposit inh: -11.7; RAD52 inh: 75.4*; PAX8 reporter: 7.7

What do the screens show for `COc1cccc(NC(=O)c2ccccc2)c1`?
RAD54 branch: 2.0; FN deposit inh: -4.5; RAD52 inh: -13.0; PAX8 reporter: -146.2

How did O=C(CSc1nnc(CNc2cccc(Cl)c2)o1)OC1CCCCC1 do in these assays?
RAD54 branch: 0.3; FN deposit inh: 1.6; PAX8 reporter: -13.1

What do the screens show for `COC(=O)c1ccc(CNc2ccc(C(C)=O)cc2)cc1`?
RAD54 branch: 5.9; FN deposit inh: -6.7; RAD52 inh: -0.7; PAX8 reporter: 31.7

Results for COc1ccc(NC(=O)Nc2ccc3c(c2)CC(=O)N([C@@H](C)CO)C[C@H](C)[C@@H](CN(C)Cc2ccc(Oc4ccccc4)cc2)O3)cc1 ?
RAD54 branch: -3.7; RAD52 inh: 25.4; PAX8 reporter: 23.5

Results for O=C(Cn1ncnn1)OCc1ccccc1Cl ?
RAD54 branch: -2.7

Results for COc1ccccc1-c1ccc2c(c1)O[C@@H](CN(C)Cc1ccc3c(c1)OCO3)[C@@H](C)CN([C@@H](C)CO)S2(=O)=O ?
RAD54 branch: -6.9; RAD52 inh: 40.2; PAX8 reporter: 66.3*

What do the screens show for `CO[C@H]1CN(C)C(=O)c2ccc(NC(=O)C3CCCC3)cc2OC[C@H](C)N(C(C)=O)C[C@@H]1C`?
RAD54 branch: 5.1; FN deposit inh: -2.6; RAD52 inh: 7.1; PAX8 reporter: 3.6

What do the screens show for `Cc1csc(N=Nc2ccc(N(C)C)cc2)[n+]1[O-]`?
FN deposit inh: -4.6; RAD52 inh: 29.1; PAX8 reporter: 68.1*

How did COc1ccc2c3c(n(C)c2c1)[C@H](CO)N(C(=O)Nc1ccc(F)cc1)CC31CCN(Cc2ccccc2F)CC1 do in these assays?
RAD52 inh: 54.5*

What do the screens show for `COc1cccc(S(=O)(=O)N2C[C@@H]3N[C@H](C2)C3c2ccc(/C=C/c3ccccc3)cc2)c1` (some centres undefined)?
FN deposit inh: -0.8; RAD52 inh: 58.5*!; PAX8 reporter: 92.2*!

What do the screens show for `COc1cccc(-c2ccc(C3[C@@H]4CN(S(=O)(=O)c5ccccc5C)C[C@H]3N4)cc2)c1` (some centres undefined)?
FN deposit inh: 1.7; RAD52 inh: 73.0*!; PAX8 reporter: 1.4

Results for Cc1nnc(N2CCCC(C(=O)NCc3ccccc3F)C2)c2nn(-c3ccccc3)c(C)c12 (centres undefined) ?
RAD54 branch: -1.2; FN deposit inh: 2.2; RAD52 inh: -83.0; PAX8 reporter: 36.2

How did C[C@@H]1CN([C@H](C)CO)C(=O)Cc2cc(NS(=O)(=O)c3ccc(F)cc3)ccc2O[C@@H]1CN(C)Cc1ccc(C(F)(F)F)cc1 do in these assays?
RAD54 branch: -3.0; FN deposit inh: -7.2; RAD52 inh: 23.9; PAX8 reporter: -13.4

Results for Cc1ccc(S(=O)(=O)NC[C@H]2CC[C@H]3[C@H](CN3Cc3cc(F)ccc3F)O2)cc1 ?
RAD52 inh: 60.7*
